Test results as given in ChEMBL document CHEMBL2331304, “N1,N3-disubstituted uracils as nonnucleoside inhibitors of HIV-1 reverse transcriptase” (Bioorg Med Chem, 2013).
Calls of active or inactive are those of the source. No cut-off for these calls is given here.

Assays:
[1] = tested on: Human immunodeficiency virus 1; test: Antiviral activity against HIV1 3B infected in human MT4 cells assessed as inhibition of virus-induced cytopathic effect after 4 days by MTT assay; type: functional, organism-based; conditions: Human immunodeficiency virus 1, 3B, MT4, 96 h
In short: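 HIV-1 in MT-4 cells at 1 × 10^5 cells/ml, infected at MOI 0.02 (virus stock titrated as CCID50), then plated immediately onto varying compound concentrations. After 4 days at 37 °C, viable cells counted by MTT.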

Human alphaherpesvirus 1 = test: Antiviral activity against Human herpesvirus 1; type: functional, organism-based
In short: (§1)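 Confluent HEL, Vero, HeLa or MDCK monolayers (cell type per virus not specified) were inoculated with 100 CCID50 of virus, with a range of compound concentrations. Strains were HSV-1 KOS and TK− ACV-resistant KOS, HSV-2 Lyons and G, and HCMV AD-169 and Davis. Cytopathicity or plaques were scored once complete in untreated infected controls.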

Human alphaherpesvirus 2 = test: Antiviral activity against Human herpesvirus 2; type: functional, organism-based; in short: as §1
Human alphaherpesvirus 3 = test: Antiviral activity against Varicella zoster virus; type: functional, organism-based
In short: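 VZV strain Oka and the TK− strain 07-1 were inoculated at 20 PFU onto confluent cell monolayers in the presence of varying compound concentrations. Plaque formation was recorded once complete in untreated infected controls.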

[2] = molecular target: Human immunodeficiency virus type 1 reverse transcriptase (Human immunodeficiency virus 1, UniProt Q72547, K103N); test: Inhibition of HIV1 reverse transcriptase p66/p51 K103N mutant after 30 mins by liquid scintillation counting
Vaccinia virus = test: Antiviral activity against Vaccinia virus; type: functional, organism-based; conditions: Orthopoxvirus vaccinia
[3] = tested on: Vesicular stomatitis virus; test: Antiviral activity against Vesicular stomatitis virus; type: functional, organism-based
[4] = molecular target: Human immunodeficiency virus type 1 reverse transcriptase (Human immunodeficiency virus 1, UniProt Q72547, V106A); test: Inhibition of HIV1 reverse transcriptase p66/p51 V106A mutant after 30 mins by liquid scintillation counting
Sindbis virus = test: Antiviral activity against Sindbis virus; type: functional, organism-based
[5] = tested on: Respiratory syncytial virus; test: Antiviral activity against Respiratory syncytial virus; type: functional, organism-based
[6] = molecular target: Human immunodeficiency virus type 1 reverse transcriptase (Human immunodeficiency virus 1, UniProt Q72547); test: Non-competitive inhibition of wild type HIV1 reverse transcriptase p66/p51 after 30 mins by liquid scintillation counting
[7] = Selectivity index, ratio of CC50 for human MT4 cells to EC50 for HIV1 3B infected in human MT4 cells; type: toxicity, cell-based; conditions: MT4 cells (uninfected for CC50; HIV-1 3B infected for EC50)
Human respirovirus 3 = test: Antiviral activity against Parainfluenza virus 3; type: functional, organism-based
[8] = Inhibition of HIV1 reverse transcriptase p66/p51 G190A mutant after 30 mins by liquid scintillation counting; design: species or system Human immunodeficiency virus 1
MT4 = test: Cytotoxicity against human MT4 cells after 4 days by MTT assay; type: cell-based; conditions: mt4, 96 h
[9] = molecular target: Human immunodeficiency virus type 1 reverse transcriptase (Human immunodeficiency virus 1, UniProt Q72547, L100I); test: Inhibition of HIV1 reverse transcriptase p66/p51 L100I mutant after 30 mins by liquid scintillation counting
Feline coronavirus = test: Antiviral activity against Feline coronavirus; type: functional, organism-based
[10] = tested on: Mammalian orthoreovirus 1; test: Antiviral activity against Reovirus 1; type: functional, organism-based
Influenza B virus = test: Antiviral activity against influenza B virus; type: functional, organism-based
Influenza A virus [11] = test: Antiviral activity against Influenza A virus H3N2; type: functional, organism-based
Influenza A virus [12] = test: Antiviral activity against Influenza A virus H1N1; type: functional, organism-based
[13] = molecular target: Human immunodeficiency virus type 1 reverse transcriptase (Human immunodeficiency virus 1, UniProt Q72547, K103N/Y181C); test: Inhibition of HIV1 reverse transcriptase p66/p51 K103N/Y181C mutant after 30 mins by liquid scintillation counting
Coxsackievirus B4 = test: Antiviral activity against Coxsackievirus B4; type: functional, organism-based
[14] = molecular target: Human immunodeficiency virus type 1 reverse transcriptase (Human immunodeficiency virus 1, UniProt Q72547, Y181C); test: Inhibition of HIV1 reverse transcriptase p66/p51 Y181C mutant after 30 mins by liquid scintillation counting
Punta Toro virus = test: Antiviral activity against Punta Toro virus; type: functional, organism-based
Human betaherpesvirus 5 [15] = test: Antiviral activity against HCMV Davis; type: functional, organism-based; conditions: Human betaherpesvirus 5, Davis; in short: as §1
Human betaherpesvirus 5 [16] = test: Antiviral activity against HCMV AD169; type: functional, organism-based; conditions: Human betaherpesvirus 5, AD169; in short: as §1

Row | SMILES | EC50 [1] [nM] | Activity (Human alphaherpesvirus 1) | Activity (Human alphaherpesvirus 2) | Activity (Human alphaherpesvirus 3) | Ki [2] [µM] | Activity (Vaccinia virus) | Activity [3] | Ki [4] [µM] | Activity (Sindbis virus) | Activity [5] | Ki [6] [nM] | selectivity ratio [7] | Activity (Human respirovirus 3) | Ki [8] [nM] | CC50 (MT4) [µM] | Ki [9] [nM] | Activity (Feline coronavirus) | Activity [10] | Activity (Influenza B virus) | Activity (Influenza A virus [11]) | also measured
1 | Cc1ccc(OCCn2ccc(=O)n(Cc3cc(C)cc(C)c3)c2=O)cc1 | 270 | inactive | inactive | inactive | > 26 | inactive | inactive | 7.5 | inactive | inactive | 260 | > 1270 | inactive | 360 | > 343 | 130 | inactive | inactive | inactive | inactive | Activity (Influenza A virus [12]): inactive; Ki [13]: > 26 µM; Activity (Coxsackievirus B4): inactive; Ki [14]: 169 µM; Activity (Punta Toro virus): inactive
2 | Cc1cc(C)cc(Cn2c(=O)ccn(C/C=C/c3ccccc3)c2=O)c1 | 1270 | inactive | inactive | inactive | 12 | inactive | inactive | 2.9 | inactive | inactive | 550 | 202 | inactive | 400 | 257 | 760 | inactive | inactive | inactive | inactive | Activity (Influenza A virus [12]): inactive; Ki [13]: > 100 µM; Activity (Coxsackievirus B4): inactive; Ki [14]: 75 µM; Activity (Punta Toro virus): inactive
3 | Cc1cc(Br)cc(Cn2c(=O)ccn(C/C=C/c3ccccc3)c2=O)c1 | 1360 | inactive | inactive | inactive | 6.9 | inactive | inactive | 2.3 | inactive | inactive | 310 | 73 | inactive | 180 | 100 | 240 | inactive | inactive | inactive | inactive | IC50 (Human betaherpesvirus 5 [15]): ≥ 20 µM; Activity (Influenza A virus [12]): inactive; IC50 (Human betaherpesvirus 5 [16]): 16 µM; Ki [13]: 85 µM; Activity (Coxsackievirus B4): inactive; Ki [14]: 20 µM; Activity (Punta Toro virus): inactive
4 | O=c1ccn(C/C=C/c2ccccc2)c(=O)n1Cc1cc(Cl)cc(Cl)c1 | 1990 | inactive | inactive | inactive | 15.5 | inactive | inactive | 11 | inactive | inactive | 670 | 24 | inactive | 550 | 49 | 920 | inactive | inactive | inactive | inactive | IC50 (Human betaherpesvirus 5 [15]): 12 µM; Activity (Influenza A virus [12]): inactive; IC50 (Human betaherpesvirus 5 [16]): 9.4 µM; Ki [13]: > 100 µM; Activity (Coxsackievirus B4): inactive; Ki [14]: 43 µM; Activity (Punta Toro virus): inactive
5 | O=c1ccn(C/C=C/c2ccccc2)c(=O)n1Cc1cc(Br)cc(Br)c1 | 1720 | inactive | inactive | inactive | 9.4 | inactive | inactive | 4.2 | inactive | inactive | 310 | 134 | inactive | 300 | 231 | 360 | inactive | inactive | inactive | inactive | Activity (Influenza A virus [12]): inactive; Ki [13]: > 100 µM; Activity (Coxsackievirus B4): inactive; Ki [14]: 25 µM; Activity (Punta Toro virus): inactive
